Results published in ChEMBL document CHEMBL3596097, “Stereoselective synthesis and pharmacological evaluation of [4.3.3]propellan-8-amines as analogs of adamantanamines” (Bioorg Med Chem, 2015).
Active and inactive are the calls of the source. No cut-off for these calls is given here.

Key:
[1] = test system: Influenza A virus; experiment: Antiviral activity against Influenza virus A/FPV/Bratislava/79(H7N7) infected in human A549 cells assessed as viral replication at 5 uM after 24 hrs by plaque assay relative to control; format: functional
[2] = biological target: Sigma non-opioid intracellular receptor 1 (Cavia porcellus) (UniProt Q60492); experiment: Displacement of [3H]-(+)-pentazocine from sigma-1 receptor in guinea pig brain cortex membranes up to 10 uM after 120 mins by scintillation counting analysis; format: cell membranes; settings: Cerebral cortex
Sigma non-opioid intracellular receptor 1 (Cavia porcellus), sequence (Q60492 whole entry): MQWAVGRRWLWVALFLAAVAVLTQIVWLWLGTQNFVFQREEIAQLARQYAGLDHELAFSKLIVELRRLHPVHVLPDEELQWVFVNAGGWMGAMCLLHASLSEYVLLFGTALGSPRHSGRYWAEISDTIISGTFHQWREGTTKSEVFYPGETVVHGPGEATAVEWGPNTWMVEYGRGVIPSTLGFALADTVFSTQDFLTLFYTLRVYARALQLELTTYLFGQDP

[3] = species on record: Rattus norvegicus; experiment: Displacement of [3H]-DTG from sigma-2 receptor in rat liver membranes up to 10 uM after 120 mins by scintillation counting analysis; format: cell membranes; settings: Membrane
[4] = Displacement of [3H]-(+)-MK-801 from phencyclidine binding site of NMDA receptor in pig membranes after 150 mins by scintillation counting analysis; format: cell membranes, Sus scrofa
Outline: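 Thawed membrane preparation (about 100 µg protein) incubated with test compound at various concentrations and 2 nM [3H]-(+)-MK-801 (22.0 Ci/mmol) in TRIS/EDTA (5 mM/1 mM, pH 7.5), 150 min, rt. Stopped by rapid filtration over presoaked filtermats, five water washes, melted solid scintillator, then counting. Nonspecific binding was taken with unlabeled (+)-MK-801. Radioligand Kd 2.26 nM.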

[5] = biological target: Glutamate NMDA receptor; GRIN1/GRIN2A (Homo sapiens, UniProt Q05586+Q12879); experiment: Displacement of [3H]-(+)-MK-801 from phencyclidine binding site of NMDA receptor in human frontal cortex after 22 hrs by scintillation counting analysis; format: tissue-based
Glutamate NMDA receptor; GRIN1/GRIN2A, sequence (Q12879 whole entry, other chains not shown): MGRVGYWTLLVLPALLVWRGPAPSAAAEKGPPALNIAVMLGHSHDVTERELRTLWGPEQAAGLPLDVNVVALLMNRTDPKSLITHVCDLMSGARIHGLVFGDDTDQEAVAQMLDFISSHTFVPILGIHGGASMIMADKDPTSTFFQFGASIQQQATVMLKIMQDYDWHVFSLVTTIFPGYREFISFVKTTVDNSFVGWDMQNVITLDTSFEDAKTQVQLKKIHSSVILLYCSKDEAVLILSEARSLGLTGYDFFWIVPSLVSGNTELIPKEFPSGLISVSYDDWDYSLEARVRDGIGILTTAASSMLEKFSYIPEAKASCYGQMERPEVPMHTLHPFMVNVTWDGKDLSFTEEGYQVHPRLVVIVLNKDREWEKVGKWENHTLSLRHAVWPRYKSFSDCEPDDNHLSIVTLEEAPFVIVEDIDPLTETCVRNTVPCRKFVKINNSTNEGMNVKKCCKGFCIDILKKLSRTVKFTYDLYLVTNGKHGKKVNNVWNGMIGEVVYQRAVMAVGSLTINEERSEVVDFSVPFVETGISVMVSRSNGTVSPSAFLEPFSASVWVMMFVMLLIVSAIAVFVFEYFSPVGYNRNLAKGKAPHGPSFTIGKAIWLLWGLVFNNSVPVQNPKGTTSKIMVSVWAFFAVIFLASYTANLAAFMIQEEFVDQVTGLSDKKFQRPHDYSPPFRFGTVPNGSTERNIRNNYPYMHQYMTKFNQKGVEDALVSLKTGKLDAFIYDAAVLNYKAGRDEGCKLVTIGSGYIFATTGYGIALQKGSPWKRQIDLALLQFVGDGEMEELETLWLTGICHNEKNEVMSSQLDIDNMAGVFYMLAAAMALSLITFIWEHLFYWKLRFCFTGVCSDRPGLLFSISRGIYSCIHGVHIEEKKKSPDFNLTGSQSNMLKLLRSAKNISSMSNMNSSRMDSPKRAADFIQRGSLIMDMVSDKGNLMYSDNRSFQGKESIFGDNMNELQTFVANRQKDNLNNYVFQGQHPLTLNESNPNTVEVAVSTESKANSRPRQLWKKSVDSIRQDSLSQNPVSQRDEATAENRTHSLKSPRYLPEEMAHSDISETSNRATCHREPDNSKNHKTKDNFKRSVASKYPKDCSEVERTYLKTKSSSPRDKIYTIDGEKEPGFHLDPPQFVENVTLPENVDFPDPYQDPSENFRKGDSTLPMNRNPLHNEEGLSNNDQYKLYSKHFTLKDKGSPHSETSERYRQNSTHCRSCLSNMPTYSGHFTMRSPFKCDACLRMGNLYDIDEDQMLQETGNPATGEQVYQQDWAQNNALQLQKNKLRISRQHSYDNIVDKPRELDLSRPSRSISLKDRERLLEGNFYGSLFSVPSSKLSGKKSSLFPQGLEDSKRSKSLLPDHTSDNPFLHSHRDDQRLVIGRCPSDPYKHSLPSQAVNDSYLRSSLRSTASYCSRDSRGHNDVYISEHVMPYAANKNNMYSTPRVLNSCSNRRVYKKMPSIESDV

| Structure (SMILES) | Activity [1] [%] | inhibition [2] | inhibition [3] | Ki [4] [µM] | Ki [5] [µM] |
| --- | --- | --- | --- | --- | --- |
| N[C@@H]1C[C@@]23CCCC[C@@]2(CCC3)C1 | 97 | inactive | inactive | 16 |  |
| NC12CC3CC(CC(C3)C1)C2 [AMANTADINE] | 3.9 |  |  | 11 | 10 |
| CC12CC3CC(C)(C1)CC(N)(C3)C2 [MEMANTINE] |  |  |  | 9.74 |  |
| NC1CC23CCCCC2(CCC3)C1 (mixture of isomers) | 65 |  |  | 10.5 |  |
| N[C@H]1C[C@@]23CCCC[C@@]2(CCC3)C1 | 116 | inactive | inactive | 11 |  |
| C[C@]12N[C@H](Cc3ccccc31)c1ccccc12 [DIZOCILPINE] |  |  |  | 0.003 |  |
